Screening results deposited in PubChem BioAssay by several laboratories.
Apaf-1 inh: blocks human Apaf-1 apoptosome activity | AID 489030 | reconstituted apoptosome caspase-3 activity, DEVD-Rh110 fluorescence | O14727 | 330,000 compounds, 0.71% hits | inhibition, % at 20 µM; active = inhibition of at least 40% at 20 µM;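 also: plate controls were DMSO wells for no effect and DEVD-CHO caspase inhibitor wells for full effect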
Target sequence (O14727 whole entry, looked up): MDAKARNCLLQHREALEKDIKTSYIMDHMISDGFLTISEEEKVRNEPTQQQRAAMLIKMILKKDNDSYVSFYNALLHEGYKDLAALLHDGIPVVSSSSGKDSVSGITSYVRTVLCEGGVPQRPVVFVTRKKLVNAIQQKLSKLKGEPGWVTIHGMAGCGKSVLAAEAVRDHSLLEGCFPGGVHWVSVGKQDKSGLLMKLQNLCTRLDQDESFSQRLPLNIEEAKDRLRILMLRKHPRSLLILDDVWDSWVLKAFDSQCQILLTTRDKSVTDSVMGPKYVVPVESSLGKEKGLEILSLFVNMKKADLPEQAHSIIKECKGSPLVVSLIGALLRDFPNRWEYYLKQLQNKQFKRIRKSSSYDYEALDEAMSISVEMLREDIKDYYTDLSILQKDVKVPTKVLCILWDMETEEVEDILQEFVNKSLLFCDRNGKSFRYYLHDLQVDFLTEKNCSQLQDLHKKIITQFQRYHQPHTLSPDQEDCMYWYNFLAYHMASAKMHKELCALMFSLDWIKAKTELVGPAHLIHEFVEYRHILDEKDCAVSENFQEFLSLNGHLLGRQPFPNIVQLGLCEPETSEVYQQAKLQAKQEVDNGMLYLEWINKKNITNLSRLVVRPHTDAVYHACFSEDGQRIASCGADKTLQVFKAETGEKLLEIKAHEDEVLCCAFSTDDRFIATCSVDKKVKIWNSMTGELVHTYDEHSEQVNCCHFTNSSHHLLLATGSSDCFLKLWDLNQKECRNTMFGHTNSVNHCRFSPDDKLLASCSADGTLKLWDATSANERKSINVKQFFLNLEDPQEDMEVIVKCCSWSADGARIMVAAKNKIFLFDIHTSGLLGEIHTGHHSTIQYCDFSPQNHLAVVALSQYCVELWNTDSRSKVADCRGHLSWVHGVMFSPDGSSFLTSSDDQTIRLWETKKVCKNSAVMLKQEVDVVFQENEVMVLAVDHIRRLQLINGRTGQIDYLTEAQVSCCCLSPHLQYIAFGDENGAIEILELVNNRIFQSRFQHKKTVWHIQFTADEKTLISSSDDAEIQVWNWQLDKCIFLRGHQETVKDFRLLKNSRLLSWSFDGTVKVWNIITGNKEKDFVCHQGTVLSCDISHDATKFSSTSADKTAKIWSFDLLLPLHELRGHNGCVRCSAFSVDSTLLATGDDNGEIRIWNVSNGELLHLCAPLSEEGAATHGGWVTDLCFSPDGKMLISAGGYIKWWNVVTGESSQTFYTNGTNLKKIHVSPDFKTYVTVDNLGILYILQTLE
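Material: reconstituted apoptosome with Apaf-1, cytochrome c, caspase-9, procaspase-3, dATP / Buffer or medium: pH 7.5 Hepes buffer with CHAPS, BSA, DTT / Also added: cytochrome c with DEVD-Rh110 / Schedule: compound with Apaf-1, dATP, procaspase-3 30 min, then 50 min reaction, room temperature / Technique: rhodamine 110 fluorescence at Ex 480/Em 540 nm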
UBC13 inh: inhibitors of human UBC13 polyubiquitin chain formation; inhibition, % at 20 µM; 330,000 compounds, 0.47% hits; TR-FRET; AID 485273; in the data active = inhibition above about 45%, passing the limit was not always enough
UBC9 SUMO inh: inhibitors of human SUMOylation (UBC9); inhibition, % at 35 µM; 290,000 compounds, 0.36% hits; HTRF SUMOylation assay, SAE1/SAE2 + UBC9, in vitro; P63279; in the data active = inhibition above about 50%, passing the limit was not always enough
Rin1-Abl PPI inh: human Rin1-Abl interaction inhibition; TR-FRET Rin1/Abl binding, biochemical; inhibition, % at 7.35 µM; 360,000 compounds, 0.4% hits; AID 588664; in the data active = inhibition above about 5%, passing the limit was not always enough
PAD4 inh: PAD4 (human) enzyme inhibition; Q9UM07; recombinant PAD4, RCA probe fluorescence polarization; inhibition, % at 6.36 µM; 330,000 compounds, 0.41% hits; AID 485272;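 active = percent inhibition above a cutoff equal to the mean of all tested compounds plus 3 SD, cut at about 15% in these data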;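 also: 0% = PAD4 with RCA probe and DMSO and 100% = probe without PAD4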
GSTO1 counter: GSTO1 inhibition, counter-screen for RBBP9 inhibitors; recombinant GSTO1, activity-based probe fluorescence polarization; inhibition, % at 5.96 µM; 300,000 compounds, 1.1% hits; AID 1974;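 active = inhibition above the campaign mean inhibition plus 3 SD, cut at about 35% in these data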;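 also: 0% = GSTO1-1 with DMSO and 100% = wells lacking GSTO1-1 enzyme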
GSTO1 confirm: confirmation of human GSTO1 inhibitors. shares compounds with GSTO1 counter. recombinant GSTO1, probe fluorescence polarization. inhibition, % at 5.96 µM. 2,400 compounds, 54% hits. AID 2176;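 active = inhibition above the primary screen's cutoff, its mean inhibition plus 3 SD, cut at about 35% in these data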;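 also: loss of polarization as inhibitors block binding of rhodamine sulfonate ester activity probe; 0% = GSTO1 with DMSO and 100% = wells lacking GSTO1 enzyme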
Numbers without * were called inactive. The list is not random: actives were taken first. Their share in the collection is about 2.2%.

`COCCOc1ccc(C(F)(F)F)cc1NC(=O)c1ccccc1` gave Apaf-1 inh -2, UBC13 inh 7, UBC9 SUMO inh -1, Rin1-Abl PPI inh -6, PAD4 inh 3 and GSTO1 counter -3.
O=C(NC(=S)Nc1ccc2nc[nH]c2c1)c1ccccc1 was read as Apaf-1 inh 0, UBC13 inh -7, UBC9 SUMO inh -2, Rin1-Abl PPI inh -5, PAD4 inh 0 and GSTO1 counter -3.
N#CC(=C=[N-])c1nc2ccccc2nc1-[n+]1cccc(NC(=O)c2ccccc2)c1 was read as Apaf-1 inh -8, UBC13 inh -68, UBC9 SUMO inh 4, Rin1-Abl PPI inh -4, PAD4 inh 2, GSTO1 counter 59* and GSTO1 confirm 23.
Screening CCOc1cc(N2CCOCC2)c(OCC)cc1NC(=O)c1ccccc1N1CCCC1=O returned Rin1-Abl PPI inh -2.
Screening CC12CCC(=O)N1C(C(=O)OCc1c(Cl)cccc1Cl)CS2 (centres undefined) returned Apaf-1 inh 14, UBC13 inh 2, UBC9 SUMO inh -4, Rin1-Abl PPI inh 2, PAD4 inh 2 and GSTO1 counter -6.
For CCC(=O)Nc1ccc(N2CCCCC2)cc1 the results were Apaf-1 inh -9, UBC13 inh 5, UBC9 SUMO inh 4, Rin1-Abl PPI inh -1, PAD4 inh 0 and GSTO1 counter 3.
Screening Cc1ccc(C2=NN(C(=O)CCl)C(c3cccs3)C2)o1 (centres undefined) returned Apaf-1 inh 6, UBC13 inh 5, UBC9 SUMO inh 6, Rin1-Abl PPI inh 4, PAD4 inh 7, GSTO1 counter 99* and GSTO1 confirm 96*.
Screening Cc1ccc(-c2csc(/C(C#N)=C/Nc3ccc4c(c3)OCCO4)n2)cc1 returned Apaf-1 inh -9, UBC13 inh -2, UBC9 SUMO inh 6, Rin1-Abl PPI inh -3, PAD4 inh -2 and GSTO1 counter -1.
`O=C(COc1ccc2c3c(c(=O)oc2c1)CCCC3)N1CCN(c2ccc(F)cc2)CC1` gave Apaf-1 inh 18, UBC13 inh -4, UBC9 SUMO inh 3, Rin1-Abl PPI inh 3, PAD4 inh -3 and GSTO1 counter -2.
For CC(=O)Oc1cccc2c1C(=O)c1c(OC(C)=O)cc(C(=O)O)cc1C2=O the results were Apaf-1 inh 2, UBC13 inh -22, UBC9 SUMO inh -1, Rin1-Abl PPI inh -1, PAD4 inh 11, GSTO1 counter 56* and GSTO1 confirm 33.
`C[C@@H]1CN([C@@H](C)CO)C(=O)c2cc(NC(=O)CCC(F)(F)F)ccc2O[C@H]1CN(C)S(=O)(=O)c1ccc(Cl)cc1` gave Apaf-1 inh 7, UBC13 inh 3, Rin1-Abl PPI inh 3 and PAD4 inh 4.
Screening O=[N+]([O-])c1ccc(O)c2ncccc12 returned Apaf-1 inh 20, UBC13 inh -62, UBC9 SUMO inh -13, Rin1-Abl PPI inh -1, PAD4 inh -10, GSTO1 counter 45* and GSTO1 confirm 23.
`CCOC(=O)C(=COC(=O)c1ccccc1)NC(=O)Cc1ccccc1` gave Rin1-Abl PPI inh 1.
`CCC(CO)Oc1cc(NCc2ccc(C)c(C)c2)c2ncn(C(C)C)c2c1` (centres undefined) gave Apaf-1 inh 34, UBC13 inh 15, Rin1-Abl PPI inh -1 and PAD4 inh -8.
Cc1cc(C)c2c(c1)CC(C)(C)CC2=O was read as Rin1-Abl PPI inh 2.
COc1ccccc1NC(=O)c1ccc(NC(=O)c2ccc(=O)[nH]c2)cc1 was read as Apaf-1 inh -9, UBC13 inh 6, Rin1-Abl PPI inh 3 and PAD4 inh 0.
Screening CCOC(=O)c1c(S(=O)(=O)NCC(=O)NCc2ccccc2Cl)c(C)n(C)c1C returned Apaf-1 inh 2, UBC13 inh -5, UBC9 SUMO inh -10, Rin1-Abl PPI inh 2, PAD4 inh -1 and GSTO1 counter -1.
`O=[N+]([O-])c1ccc(-c2ccc(C=Nc3cccc4ccccc34)o2)cc1` gave Apaf-1 inh 46*, UBC13 inh -28, UBC9 SUMO inh 58, Rin1-Abl PPI inh 0, PAD4 inh 24*, GSTO1 counter 63* and GSTO1 confirm 5.
For COc1cccc(-n2nnc3c(=O)n(CC(=O)N4CCC(Cc5ccccc5)CC4)cnc32)c1 the results were Apaf-1 inh 0, UBC13 inh -4, UBC9 SUMO inh -2, Rin1-Abl PPI inh -3, PAD4 inh -1, GSTO1 counter 39* and GSTO1 confirm 29.
For Cc1noc(NS(=O)(=O)c2ccc(NC(=O)COc3ccccc3)cc2)c1C the results were Apaf-1 inh -1, UBC13 inh -5, UBC9 SUMO inh 0, Rin1-Abl PPI inh -2, PAD4 inh -5 and GSTO1 counter 1.
CCCCn1c(N)c(N(C)C(=O)c2ccccc2Oc2ccccc2)c(=O)[nH]c1=O was read as Apaf-1 inh 1, UBC13 inh -3, Rin1-Abl PPI inh 6 and PAD4 inh -4.
`COC(=O)CCC(=O)OC1(C)C(=O)C2=CN(CCCCO)C(c3ccc(OC)cc3)=CC2=C(Br)C1=O` (centres undefined) gave Apaf-1 inh 80*, UBC13 inh -102, UBC9 SUMO inh 39, PAD4 inh 28*, GSTO1 counter 66* and GSTO1 confirm 60*.
C#CCOCCOCCOCCNc1nc(N2CCN(C(=O)Cn3cc(CCCCN)nn3)CC2)nc(N2CCN(C(=O)[C@H](C(C)C)n3cc(CCO)nn3)CC2)n1 was read as Apaf-1 inh 4, UBC13 inh 6, UBC9 SUMO inh 33, Rin1-Abl PPI inh 4, PAD4 inh 5 and GSTO1 counter 1.
For N#CC1(NC(=O)COC(=O)c2cc(O)c3ccccc3c2O)CCCCC1 the results were Apaf-1 inh 73*, UBC13 inh -17, Rin1-Abl PPI inh 0, PAD4 inh 3, GSTO1 counter 61* and GSTO1 confirm 57*.
`CCOC(=O)C1CCCN(c2c(NCCN3CCCCC3CC)c(=O)c2=O)C1` (centres undefined) gave Apaf-1 inh 15, UBC13 inh -6, UBC9 SUMO inh 20, Rin1-Abl PPI inh 0, PAD4 inh 2, GSTO1 counter 58* and GSTO1 confirm 8.
Screening O=C(c1ccc2ccccc2c1O)N1CCCCC1 returned Rin1-Abl PPI inh -2.
O=C(CCl)Nc1cc(S(=O)(=O)N2CCCCCC2)ccc1Cl was read as Apaf-1 inh 5, UBC13 inh 4, UBC9 SUMO inh -6, Rin1-Abl PPI inh -1, PAD4 inh 5, GSTO1 counter 96* and GSTO1 confirm 96*.
O=C(O)c1ccc2c(c1)[C@@H]1C=CC[C@@H]1[C@H](c1ccccn1)N2 was read as Apaf-1 inh 27, UBC13 inh 6, Rin1-Abl PPI inh 21*, PAD4 inh 0, GSTO1 counter 51* and GSTO1 confirm 9.
